NF-kB neuron act = compounds increasing NF-kB expression in human neuronal cells; AID 1239; hit rate 1.6% among 190,000; NF-kB reporter expression; hits give high values; fold change at 12.5 µM; in the data active means fold change above about 3.3
APP 5'UTR act = activates APP 5'UTR luciferase reporter; SH-SY5Y APP 5'UTR luciferase reporter, luminescence; zero percent = DMSO vehicle wells; activation, % at 2 µM; hit rate 1% among 190,000;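 active means activation above a set limit, based on mean plus 3 SD of controls, cut at about 140% in these data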
STAT1 blocker = reduces IFN-gamma driven STAT1 reporter signal. NIH 3T3 STAT1-luciferase reporter, luminescence. inhibition, % at 5.5 µM. hit rate 0.35% among 200,000. AID 920;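 active means inhibition above a set limit, the mean inhibition across all tested compounds plus 3 SD, cut at about 34% in these data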;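 further: 0% = IFN-gamma with DMSO and 100% = IFN-gamma with 300 µM nifuroxazide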
STAT1 act = activators of IFN-gamma induced STAT1 signaling | AID 932 | hit rate 2.6% among 200,000 | NIH 3T3 STAT1-luciferase reporter, luminescence; 100% = IFN-gamma alone, no compound | activation (% of control), % at 5.5 µM;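 active means activation above the screen-wide mean activation plus 3 SD, cut at about 130% in these data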;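 further: raw ratio to IFN-gamma control signal so 100% means no change and 0% no light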
STAT3 inh = STAT3 signaling inhibition; inhibition, % at 5.5 µM; hit rate 0.89% among 190,000; AID 862; U3A cells, IL-6 STAT3-luciferase reporter, luminescence; host cell line lacks STAT1;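 active means inhibition above the mean inhibition across all screened compounds plus 3 SD, cut at about 44% in these data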;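 further: 0% = DMSO only wells and 100% = 100 µM nifuroxazide control wells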
STAT3 activator = activators of IL-6 induced STAT3 signaling. U3A cells, IL-6 STAT3-luciferase reporter, luminescence; 100% = signal with IL-6 EC80 alone. activation (% of control), % at 5.6 µM. hit rate 0.91% among 190,000. AID 871;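 active means activation above the screen-wide mean of compound activation plus 3 SD, cut at about 130% in these data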;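 further: 0% = background luminescence of wells with medium and substrate only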
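Test system: human U3A cells carrying STAT3-luciferase construct; control set: IL-6-only wells as 100% reference; timing: compound pre-incubation 1 h before IL-6, then 6 h stimulation at 37 °C; also added: IL-6 stimulus at 33 ng/mL final; evaluation: % activation versus median of IL-6-stimulated wells; detection: reporter luminescence signal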
STAT1 activ conf = STAT1 activation, confirmation assay; activation (% of control), % at 5.7 µM; shares compounds with STAT1 act; AID 1262; hit rate 97% among 1,200; NIH 3T3 STAT1-luciferase reporter, IFN-gamma potentiation, luminescence; 100% = IFN-gamma EC80 alone, no compound;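 active means activation above a set limit carried over from the earlier primary STAT1 screen, cut at about 140% in these data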;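 further: simple ratio to median IFN-gamma plus DMSO wells so 0% means no light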
NFkB act = counter-screen for STAT1 activators: NF-kappaB activation; activation (% of control), % at 5.7 µM; AID 1306; HEK293T NF-kB luciferase reporter, TNF-alpha stimulated, luminescence; 100% = TNF-alpha with vehicle only; shares compounds with STAT1 act; hit rate 43% among 1,200;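 active means activation above the mean of solvent-only control wells plus 3 SD, set per campaign, cut at about 130% in these data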;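 further: TNF-alpha given at a submaximal dose yielding about 80% of full reporter signal; values are well signal over median control so 100% means no change and 0% no light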
STAT3 act 2 = counter-screen for STAT1 activators: human STAT3 activation; U3A cells STAT3-luciferase reporter, IL-6, luminescence; cells lack STAT1; 100 = IL-6 alone, no compound effect; shares compounds with STAT1 act; hit rate 46% among 1,200; activation (% of control), % at 5.7 µM;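 active means activation above the solvent-only control well mean plus 3 SD, set per plate batch, cut at about 110% in these data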;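 further: 0% = no luminescence and 100% = median IL-6 plus DMSO wells; higher means more STAT3 reporter activation so hits are non-selective activators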
Starred values were filed as active, the others as inactive. This is a sample that favours compounds with a hit; in the whole collection about 5.1% have one here.

Screening CCCCCC(=O)Nc1ccc(S(=O)(=O)Nc2nccnc2OC)cc1 returned NF-kB neuron act 1, APP 5'UTR act -13, STAT1 blocker 4, STAT1 act 96, STAT3 inh 5 and STAT3 activator 100.
Screening O=C(/C=C/c1cn(-c2ccccc2)nc1-c1ccccc1)Nc1ccc(C(=O)O)cc1 returned NF-kB neuron act 2.6, APP 5'UTR act 12, STAT1 blocker -60, STAT1 act 152*, STAT3 inh -26, STAT3 activator 127, STAT1 activ conf 148*, NFkB act 113 and STAT3 act 2 114*.
Cc1ccc2nc(/C=C/c3cccc(F)c3)ccc2c1 was read as NF-kB neuron act 7.4*, APP 5'UTR act 214*, STAT1 blocker -107, STAT1 act 194*, STAT3 inh 6, STAT3 activator 99, STAT1 activ conf 259*, NFkB act 150* and STAT3 act 2 116*.
`Cn1/c(=N/N=C/c2ccccn2)sc2ccccc21` gave NF-kB neuron act 5.3*, APP 5'UTR act 114, STAT1 blocker -56, STAT1 act 152*, STAT3 inh -15, STAT3 activator 119, STAT1 activ conf 219*, NFkB act 142* and STAT3 act 2 130*.
For CCCN1C=CC(=C/C=C(\C#N)C(=O)OCC)C=C1 the results were NF-kB neuron act 2.8, APP 5'UTR act 120, STAT1 blocker -70, STAT1 act 164*, STAT3 inh -10, STAT3 activator 113, STAT1 activ conf 183*, NFkB act 124 and STAT3 act 2 134*.
Screening COC(=O)c1ccc(-c2ccc(Cl)cc2)nc1C returned NF-kB neuron act 5.9*, APP 5'UTR act 179*, STAT1 blocker -97, STAT1 act 186*, STAT3 inh 10, STAT3 activator 95, STAT1 activ conf 241*, NFkB act 136* and STAT3 act 2 111*.
Screening CCOC(=O)N1CCN(C(=O)c2noc(C(C)C)c2[N+](=O)[O-])CC1 returned NF-kB neuron act 1.4, APP 5'UTR act 19, STAT1 blocker 15, STAT1 act 86, STAT3 inh 8 and STAT3 activator 93.
Screening Cc1noc(C)c1C(=O)N1CCCC(C(=O)c2cccc(OC(C)C)c2)C1 (centres undefined) returned NF-kB neuron act 1.2, APP 5'UTR act -2, STAT1 blocker -3, STAT1 act 102, STAT3 inh 5 and STAT3 activator 100.
Screening CC1CCc2nc(/C(C#N)=C/c3cccnc3)sc2C1 (centres undefined) returned NF-kB neuron act 2.1, APP 5'UTR act 168*, STAT1 blocker -135, STAT1 act 220*, STAT3 inh -2, STAT3 activator 103, STAT1 activ conf 286*, NFkB act 146* and STAT3 act 2 113*.
Screening O=C(Cn1cnc2ccccc2c1=O)c1ccc(Cl)cc1 returned APP 5'UTR act 17, STAT1 blocker -59, STAT1 act 155*, STAT3 inh 11, STAT3 activator 95, STAT1 activ conf 148*, NFkB act 113 and STAT3 act 2 95.
`CCOc1cc(C)c(Cl)cc1S(=O)(=O)n1ccnc1` gave NF-kB neuron act 0.88, APP 5'UTR act -1, STAT1 blocker 5, STAT1 act 94, STAT3 inh 17 and STAT3 activator 92.
CC(C)(C)NC(=O)C(c1cccs1)N(Cc1ccc(F)cc1)C(=O)c1csnn1 (centres undefined) was read as NF-kB neuron act 1.2, APP 5'UTR act 12, STAT1 blocker 8, STAT1 act 91, STAT3 inh 2 and STAT3 activator 103.
Brc1ccc(-c2nc(-c3ccncc3)no2)o1 was read as NF-kB neuron act 2.1, APP 5'UTR act 25, STAT1 blocker -38, STAT1 act 126, STAT3 inh 5 and STAT3 activator 97.
`Cc1cccc(-c2noc(Cc3ccc(Cl)cc3)n2)c1` gave NF-kB neuron act 1.8, APP 5'UTR act 30, STAT1 blocker -15, STAT1 act 114, STAT3 inh -2 and STAT3 activator 106.
For COc1cc(N)c(Cl)cc1NC(=O)c1ccccc1 the results were NF-kB neuron act 1.3, APP 5'UTR act -17, STAT1 blocker -8, STAT1 act 107, STAT3 inh 9 and STAT3 activator 98.
COCCn1c(SCC(=O)N2CC(=O)Nc3ccccc32)nc2ccccc21 was read as NF-kB neuron act 0.9, APP 5'UTR act -11, STAT1 blocker 6, STAT1 act 94, STAT3 inh -10 and STAT3 activator 109.
Screening Cc1ccccc1C(=O)Nc1ccc(C(=O)N/N=C/c2ccncc2)cc1 returned NF-kB neuron act 0.7, APP 5'UTR act -2, STAT1 blocker 2, STAT1 act 97, STAT3 inh 12 and STAT3 activator 99.
`COc1ccc2nc3sc(C(=O)NCc4cccs4)c(N)c3cc2c1` gave NF-kB neuron act 3.2, APP 5'UTR act 140*, STAT1 blocker -89, STAT1 act 183*, STAT3 inh 26, STAT3 activator 79, STAT1 activ conf 222*, NFkB act 136* and STAT3 act 2 104.
Screening COc1ccccc1/C=C(/CC(=O)NCc1ccccc1)c1nc2ccccc2s1 returned NF-kB neuron act 0.85, APP 5'UTR act -10, STAT1 blocker 11, STAT1 act 90, STAT3 inh -19 and STAT3 activator 116.
Cc1nn(Cc2ccccc2)c(Cl)c1/C=C/C(=O)OCC(=O)N(C)C1CCS(=O)(=O)C1 (centres undefined) was read as NF-kB neuron act 1.3, APP 5'UTR act 7, STAT1 blocker -4, STAT1 act 105, STAT3 inh 8 and STAT3 activator 94.
For Cc1ccccc1OCC(=O)Nc1ccc2c(c1)OCO2 the results were NF-kB neuron act 1.7, APP 5'UTR act 27, STAT1 blocker -11, STAT1 act 110, STAT3 inh 13 and STAT3 activator 91.
Screening COc1ccc(-c2cc(C(=O)O)c(C)o2)cc1OC returned NF-kB neuron act 2.4, APP 5'UTR act 99, STAT1 blocker -56, STAT1 act 152*, STAT3 inh 40, STAT3 activator 70, STAT1 activ conf 218*, NFkB act 79 and STAT3 act 2 112*.

Source: PubChem BioAssay
